Assay results from ChEMBL document CHEMBL2384965, “ABSOLUTE CONFIGURATION AND BIOLOGICAL PROPERTIES OF ENANTIOMERS OF CFTR INHIBITOR BPO-27” (ACS Med Chem Lett, 2013).
pIC50: −log10 of the molar value. Active and inactive are the calls of the source. No cut-off for these calls is given here.

Key:
[1] = target: T1, Cystic fibrosis transmembrane conductance regulator (Homo sapiens, UniProt P13569); test: Inhibition of wild type human CFTR chloride conductance expressed in forskolin-stimulated rat FRT cells at 100 nM by short-circuit current analysis in presence of transepithelial chloride gradient; assay type: cell-based
Method in brief: (§1)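 FRT epithelial cells expressing human wild-type CFTR, basolateral membrane permeabilized with amphotericin B, transepithelial chloride gradient applied. CFTR chloride conductance activated with 10 μM forskolin; inhibition read as the reduction in short-circuit current.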
Target sequence in this assay (P13569 whole entry, looked up): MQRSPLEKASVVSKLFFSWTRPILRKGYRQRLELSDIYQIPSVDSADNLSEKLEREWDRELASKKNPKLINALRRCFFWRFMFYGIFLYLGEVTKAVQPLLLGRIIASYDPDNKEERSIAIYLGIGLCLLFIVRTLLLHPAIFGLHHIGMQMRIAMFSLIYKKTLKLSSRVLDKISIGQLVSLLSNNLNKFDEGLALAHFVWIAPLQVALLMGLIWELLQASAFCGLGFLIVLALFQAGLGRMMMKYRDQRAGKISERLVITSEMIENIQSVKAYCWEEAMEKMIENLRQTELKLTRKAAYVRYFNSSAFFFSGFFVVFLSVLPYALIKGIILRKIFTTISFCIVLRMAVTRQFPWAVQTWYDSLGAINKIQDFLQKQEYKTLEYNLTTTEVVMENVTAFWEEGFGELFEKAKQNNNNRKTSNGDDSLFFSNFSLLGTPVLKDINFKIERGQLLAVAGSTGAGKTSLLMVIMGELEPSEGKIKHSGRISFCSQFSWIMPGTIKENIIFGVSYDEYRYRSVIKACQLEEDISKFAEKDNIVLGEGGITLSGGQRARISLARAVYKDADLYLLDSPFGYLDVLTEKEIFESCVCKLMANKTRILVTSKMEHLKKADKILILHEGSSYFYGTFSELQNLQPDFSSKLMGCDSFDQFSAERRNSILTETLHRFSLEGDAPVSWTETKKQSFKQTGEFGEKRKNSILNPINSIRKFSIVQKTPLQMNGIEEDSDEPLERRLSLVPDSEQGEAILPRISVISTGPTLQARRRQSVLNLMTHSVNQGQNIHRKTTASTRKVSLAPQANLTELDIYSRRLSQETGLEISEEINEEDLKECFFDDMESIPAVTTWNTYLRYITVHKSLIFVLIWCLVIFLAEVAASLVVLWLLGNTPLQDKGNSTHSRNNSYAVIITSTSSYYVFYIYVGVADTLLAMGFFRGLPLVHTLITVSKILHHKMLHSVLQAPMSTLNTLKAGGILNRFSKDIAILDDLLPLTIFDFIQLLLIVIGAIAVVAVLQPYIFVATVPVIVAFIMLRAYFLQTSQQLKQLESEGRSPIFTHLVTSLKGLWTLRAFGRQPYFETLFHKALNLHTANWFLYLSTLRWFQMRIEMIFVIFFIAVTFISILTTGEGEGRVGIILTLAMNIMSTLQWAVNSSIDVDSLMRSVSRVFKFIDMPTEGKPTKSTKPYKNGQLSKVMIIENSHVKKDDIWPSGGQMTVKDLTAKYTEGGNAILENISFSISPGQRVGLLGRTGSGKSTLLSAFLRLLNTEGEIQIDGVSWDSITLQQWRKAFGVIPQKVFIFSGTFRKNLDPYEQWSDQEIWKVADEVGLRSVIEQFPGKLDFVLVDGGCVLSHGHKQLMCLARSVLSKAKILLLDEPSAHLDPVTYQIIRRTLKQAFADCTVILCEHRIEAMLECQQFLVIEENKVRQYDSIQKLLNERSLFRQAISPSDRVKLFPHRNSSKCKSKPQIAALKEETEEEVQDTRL

[2] = target: T1, Cystic fibrosis transmembrane conductance regulator; test: Inhibition of wild type human CFTR chloride conductance expressed in forskolin-stimulated rat FRT cells by short-circuit current analysis in presence of transepithelial chloride gradient; assay type: cell-based; method in brief: as §1
[3] = Drug metabolism in rat liver microsomes at 5 uM measured over 4 hrs by LC/MS analysis in presence of NADPH; assay type: ADME, Microsome; details: read-out: Drug metabolism
[4] = test system: Serum; test: Metabolic stability in mouse serum at 5 mg after 4 hrs by hydrogen-deuterium exchange assay; assay type: ADME, cell-free
[5] = test system: Serum; test: Metabolic stability in mouse serum assessed as formation of (S)-BPO-27 at 5 mg measured at 4 hrs by hydrogen-deuterium exchange assay; assay type: ADME, cell-free
[6] = Drug uptake in CD1 mouse kidney at 10 mg/kg, ip administered as bolus dose measured at 4 hrs by LC-MS analysis; assay type: ADME, organism-based; parameters: dose 10 mg/kg, route intraperitoneal; details: read-out: Drug uptake
Method in brief: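 Mice received a single bolus intraperitoneal dose of 10 mg/kg in 5% DMSO, 2.5% Tween-80 and 2.5% PEG400 in water. Kidney homogenate was taken at 4 h and the compound measured by LC/MS (3 mice).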

[7] = Half life in CD1 mouse at 10 mg/kg, ip administered as bolus dose; assay type: ADME, organism-based; parameters: dose 10 mg/kg, route intraperitoneal; details: in vivo
Method in brief: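 Single bolus i.p. dose of 10 mg/kg in mice, given in 5% DMSO, 2.5% Tween-80 and 2.5% PEG400 in water. Blood sampled at set times; serum compound measured by LC/MS ion chromatograms (m/z 548 [M+H]+) against a calibration of known amounts spiked into blood (linear, sensitivity better than 500 nM). Mean ± S.E., n = 3; t1/2 from the decay of the parent compound.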

For `CC(C)N.Cn1c(=O)c2c(-c3ccccc3)n3c(c2n(C)c1=O)[C@H](c1ccc(Br)o1)Oc1ccc(C(=O)O)cc1-3` [listing 1 of 2 here], the inhibition [1] was “Active” and the inhibition [2] was “Dose-dependent effect”.

In the case of `CC(C)N.Cn1c(=O)c2c(-c3ccccc3)n3c(c2n(C)c1=O)[C@@H](c1ccc(Br)o1)Oc1ccc(C(=O)O)cc1-3` [listing 1 of 2 here], the inhibition [1] was “inactive”.

With `CCOC(=O)c1ccc2c(c1)-n1c(-c3ccccc3)c3c(=O)n(C)c(=O)n(C)c3c1[C@@H](c1ccc(Br)o1)O2` the inhibition [1] was “inactive”.

`Cn1c(=O)c2c(-c3ccccc3)n3c(c2n(C)c1=O)[C@@H](c1ccc(Br)o1)Oc1ccc(C(=O)O)cc1-3` showed a metabolised at 4 h, 5 µM [3] of less than 5%.

`CC(C)N.Cn1c(=O)c2c(-c3ccccc3)n3c(c2n(C)c1=O)[C@H](c1ccc(Br)o1)Oc1ccc(C(=O)O)cc1-3` [listing 2 of 2 here] showed a pIC50 [2] of 8.40.

For `CC(C)N.Cn1c(=O)c2c(-c3ccccc3)n3c(c2n(C)c1=O)[C@@H](c1ccc(Br)o1)Oc1ccc(C(=O)O)cc1-3` [listing 2 of 2 here], the Stability [4] was “Stable”.

For `Cn1c(=O)c2c(-c3ccccc3)n3c(c2n(C)c1=O)[C@H](c1ccc(Br)o1)Oc1ccc(C(=O)O)cc1-3`, the Stability [5] was “Stable”, the metabolised at 4 h, 5 µM [3] was less than 5% and the concentration at 4 h [6] was 600 nM. It also gave a half-life [7] of 1.6 h.
